Measurements from ChEMBL document CHEMBL1667809, “Synthesis and in vitro antibacterial activity of 7-(3-alkoxyimino-5-amino/methylaminopiperidin-1-yl)fluoroquinolone derivatives” (Bioorg Med Chem Lett, 2011).
Converted amounts (≈) assume the structure as drawn.

Tests used:
[1] = test system: Streptococcus pneumoniae; experiment: Antibacterial activity against Streptococcus pneumoniae 1001 after 18 to 24 hrs by agar dilution method; assay type: functional
In short: (§1)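 Agar dilution on Petri dishes, each inoculated with 10⁴ cfu of the strain and incubated at 35 °C for 18–24 h. MIC read as the lowest compound concentration giving no visible growth on the plate.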

[2] = test system: Staphylococcus aureus; experiment: Antibacterial activity against methicillin-sensitive Staphylococcus aureus 10-04 after 18 to 24 hrs by agar dilution method; assay type: functional; in short: as §1
[3] = test system: Streptococcus pyogenes; experiment: Ratio of compound MIC to LVFX MIC for Streptococcus hemolyticus 1002; assay type: functional
[4] = test system: Streptococcus pyogenes; experiment: Ratio of compound MIC to CPFX MIC for Streptococcus hemolyticus 1002; assay type: functional
[5] = test system: Escherichia coli; experiment: Antibacterial activity against Escherichia coli 10-02 after 18 to 24 hrs by agar dilution method; assay type: functional; in short: as §1
[6] = test system: Pseudomonas aeruginosa; experiment: Antibacterial activity against Pseudomonas aeruginosa 10-1 after 18 to 24 hrs by agar dilution method; assay type: functional; in short: as §1
[7] = test system: Staphylococcus epidermidis; experiment: Ratio of compound MIC to LVFX MIC for methicillin-resistant Staphylococcus epidermidis 10-5; assay type: functional
[8] = test system: Pseudomonas aeruginosa; experiment: Antibacterial activity against Pseudomonas aeruginosa ATCC 27853 after 18 to 24 hrs by agar dilution method; assay type: functional; in short: as §1
[9] = test system: Escherichia coli; experiment: Antibacterial activity against Escherichia coli ATCC 25922 after 18 to 24 hrs by agar dilution method; assay type: functional; in short: as §1
[10] = Cytotoxicity against african green monkey Vero cells after 24 hrs; assay type: cell-based; settings: chlorocebus sabaeus
In short: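 Vero cells exposed to graded compound concentrations for 24 h, then viability assessed; CC₅₀ derived from the viability data.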

[11] = test system: Staphylococcus aureus; experiment: Ratio of compound MIC to CPFX MIC for methicillin-sensitive Staphylococcus aureus 10-04; assay type: functional
[12] = test system: Staphylococcus aureus; experiment: Antibacterial activity against methicillin-resistant Staphylococcus aureus 10-05 after 18 to 24 hrs by agar dilution method; assay type: functional
In short: (§2)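 Agar dilution on Petri dishes, each inoculated with 10⁴ cfu. Plates incubated at 35 °C for 18–24 h. MIC taken as the lowest test-compound concentration giving no visible growth on the plate. Reference drugs gemifloxacin, ciprofloxacin and levofloxacin run alongside for comparison.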

[13] = test system: Klebsiella pneumoniae; experiment: Antibacterial activity against Klebsiella pneumoniae 10-1 after 18 to 24 hrs by agar dilution method; assay type: functional; in short: as §1
[14] = test system: Staphylococcus epidermidis; experiment: Antibacterial activity against methicillin-sensitive Staphylococcus epidermidis 10-4 after 18 to 24 hrs by agar dilution method; assay type: functional; in short: as §1
[15] = test system: Staphylococcus aureus; experiment: Ratio of compound MIC to LVFX MIC for methicillin-sensitive Staphylococcus aureus 10-04; assay type: functional
[16] = test system: Streptococcus pyogenes; experiment: Ratio of compound MIC to GMFX MIC for Streptococcus hemolyticus 1002; assay type: functional
[17] = test system: Streptococcus pyogenes; experiment: Antibacterial activity against Streptococcus hemolyticus 1002 after 18 to 24 hrs by agar dilution method; assay type: functional; in short: as §1
[18] = test system: Staphylococcus epidermidis; experiment: Antibacterial activity against methicillin-resistant Staphylococcus epidermidis 10-5 after 18 to 24 hrs by agar dilution method; assay type: functional; in short: as §2
[19] = test system: Staphylococcus epidermidis; experiment: Ratio of compound MIC to CPFX MIC for methicillin-resistant Staphylococcus epidermidis 10-5; assay type: functional
[20] = test system: Staphylococcus epidermidis; experiment: Ratio of compound MIC to GMFX MIC for methicillin-resistant Staphylococcus epidermidis 10-5; assay type: functional
[21] = test system: Staphylococcus aureus; experiment: Ratio of compound MIC to GMFX MIC for methicillin-sensitive Staphylococcus aureus 10-04; assay type: functional
[22] = test system: Staphylococcus aureus; experiment: Antibacterial activity against Staphylococcus aureus ATCC 25923 after 18 to 24 hrs by agar dilution method; assay type: functional; in short: as §1
[23] = test system: Staphylococcus aureus; experiment: Ratio of compound MIC to CPFX MIC for methicillin-resistant Staphylococcus aureus 10-05; assay type: functional
[24] = test system: Staphylococcus aureus; experiment: Ratio of compound MIC to GMFX MIC for methicillin-resistant Staphylococcus aureus 10-05; assay type: functional
[25] = test system: Staphylococcus aureus; experiment: Ratio of compound MIC to LVFX MIC for methicillin-resistant Staphylococcus aureus 10-05; assay type: functional

Row | SMILES | MIC [1] [µg/mL] | MIC [2] [µg/mL] | MIC [5] [µg/mL] | MIC [6] [µg/mL] | Ratio [7] | MIC [8] [µg/mL] | MIC [9] [µg/mL] | CC50 at 24 h [10] [µM] | Ratio [11] | MIC [12] [µg/mL] | MIC [13] [µg/mL] | MIC [14] [µg/mL] | Ratio [15] | MIC [17] [µg/mL] | MIC [18] [µg/mL] | Ratio [19] | Ratio [20] | Ratio [21] | MIC [22] [µg/mL] | also measured
1 | CO/N=C1\CC(N)CN(c2c(F)cc3c(=O)c(C(=O)O)cn(C4CC4)c3c2OC)C1 (stereo unspecified) | 0.25 (≈ 0.597 µM) | 0.5 (≈ 1.19 µM) | 0.25 (≈ 0.597 µM) | 4 (≈ 9.56 µM) | 2 | 4 (≈ 9.56 µM) | 0.25 (≈ 0.597 µM) | 885 | 4 | 4 (≈ 9.56 µM) | 64 (≈ 153 µM) | 2 (≈ 4.78 µM) | 4 | 4 (≈ 9.56 µM) | 4 (≈ 9.56 µM) | 4 | 2 | 4 | 0.25 (≈ 0.597 µM) | Ratio [3]: 2; Ratio [4]: 2; Ratio [16]: 2
2 | CCO/N=C1\CC(N)CN(c2c(F)cc3c(=O)c(C(=O)O)cn(C4CC4)c3c2OC)C1 (stereo unspecified) | 0.125 (≈ 0.289 µM) | 0.125 (≈ 0.289 µM) | 0.25 (≈ 0.578 µM) | > 128 | 4 | 8 (≈ 18.5 µM) | 0.25 (≈ 0.578 µM) | 879 | 16 | 2 (≈ 4.62 µM) | 128 (≈ 296 µM) | 1 (≈ 2.31 µM) | 16 | 8 (≈ 18.5 µM) | 2 (≈ 4.62 µM) | 8 | 4 | 16 | 0.25 (≈ 0.578 µM) | Ratio [23]: 2; Ratio [24]: 2; Ratio [25]: 2
3 | CNC1C/C(=N\OC)CN(c2c(F)cc3c(=O)c(C(=O)O)cn(C4CC4)c3c2OC)C1 (stereo unspecified) | 0.5 (≈ 1.16 µM) | 0.5 (≈ 1.16 µM) | 0.25 (≈ 0.578 µM) | 128 (≈ 296 µM) | 2 | 64 (≈ 148 µM) | 0.25 (≈ 0.578 µM) | 1090 | 4 | 2 (≈ 4.62 µM) | 128 (≈ 296 µM) | 1 (≈ 2.31 µM) | 4 | 8 (≈ 18.5 µM) | 4 (≈ 9.25 µM) | 4 | 2 | 4 | 0.5 (≈ 1.16 µM) | –
4 | CCO/N=C1\CC(NC)CN(c2c(F)cc3c(=O)c(C(=O)O)cn(C4CC4)c3c2OC)C1 (stereo unspecified) | 1 (≈ 2.24 µM) | 0.5 (≈ 1.12 µM) | 0.25 (≈ 0.56 µM) | 128 (≈ 287 µM) | 2 | 128 (≈ 287 µM) | 0.25 (≈ 0.56 µM) | 1520 | 4 | 8 (≈ 17.9 µM) | 128 (≈ 287 µM) | 0.25 (≈ 0.56 µM) | 4 | 128 (≈ 287 µM) | 4 (≈ 8.96 µM) | 4 | 2 | 4 | 0.5 (≈ 1.12 µM) | –
5 | CCO/N=C1\CC(N)CN(c2c(F)cc3c(=O)c(C(=O)O)cn(C4CC4)c3c2F)C1 (stereo unspecified) | 0.25 (≈ 0.595 µM) | 0.5 (≈ 1.19 µM) | 0.25 (≈ 0.595 µM) | > 128 | 2 | 8 (≈ 19 µM) | 0.25 (≈ 0.595 µM) | 1320 | 4 | 4 (≈ 9.51 µM) | 64 (≈ 152 µM) | 0.5 (≈ 1.19 µM) | 4 | 64 (≈ 152 µM) | 4 (≈ 9.51 µM) | 4 | 2 | 4 | 0.25 (≈ 0.595 µM) | –
6 | CNC1C/C(=N\OC)CN(c2c(F)cc3c(=O)c(C(=O)O)cn(C4CC4)c3c2F)C1 (stereo unspecified) | 1 (≈ 2.38 µM) | 2 (≈ 4.76 µM) | 0.25 (≈ 0.595 µM) | 128 (≈ 304 µM) | 2 | 8 (≈ 19 µM) | 0.25 (≈ 0.595 µM) | 1020 | – | 8 (≈ 19 µM) | 128 (≈ 304 µM) | 2 (≈ 4.76 µM) | – | 8 (≈ 19 µM) | 2 (≈ 4.76 µM) | – | 2 | – | 0.25 (≈ 0.595 µM) | –
7 | CCO/N=C1\CC(NC)CN(c2c(F)cc3c(=O)c(C(=O)O)cn(C4CC4)c3c2F)C1 (stereo unspecified) | 1 (≈ 2.3 µM) | 0.25 (≈ 0.575 µM) | 0.5 (≈ 1.15 µM) | > 128 | 2 | 128 (≈ 295 µM) | 0.25 (≈ 0.575 µM) | 1010 | 4 | 4 (≈ 9.21 µM) | > 128 | 0.5 (≈ 1.15 µM) | 4 | 128 (≈ 295 µM) | 2 (≈ 4.6 µM) | – | 2 | 4 | 0.5 (≈ 1.15 µM) | –
8 | CCO/N=C1\CC(N)CN(c2c(F)cc3c(=O)c(C(=O)O)cn(C4CC4)c3c2OC(F)F)C1 (stereo unspecified) | 1 (≈ 2.13 µM) | 0.25 (≈ 0.534 µM) | 0.25 (≈ 0.534 µM) | > 128 | 2 | 128 (≈ 273 µM) | 0.25 (≈ 0.534 µM) | 1520 | 4 | 4 (≈ 8.54 µM) | > 128 | 0.25 (≈ 0.534 µM) | 4 | 128 (≈ 273 µM) | 1 (≈ 2.13 µM) | – | 2 | 4 | 0.5 (≈ 1.07 µM) | –
9 | CCO/N=C1\CC(N)CN(c2c(F)cc3c(=O)c(C(=O)O)cn4c3c2OC[C@@H]4C)C1 (stereo partly specified) | 0.25 (≈ 0.597 µM) | 0.5 (≈ 1.19 µM) | 0.25 (≈ 0.597 µM) | 32 (≈ 76.5 µM) | 4 | 8 (≈ 19.1 µM) | 0.25 (≈ 0.597 µM) | 1240 | 4 | 4 (≈ 9.56 µM) | 64 (≈ 153 µM) | 0.5 (≈ 1.19 µM) | 4 | 8 (≈ 19.1 µM) | 2 (≈ 4.78 µM) | 8 | 4 | 4 | 0.25 (≈ 0.597 µM) | –
